The values below come from PubChem BioAssay.

A short description of test [1]: inhibitors of TNFa-induced NFkB p65 translocation, primary screen, imaging, HUVEC, MLSMR starter and 10KST1 sets (AID 438;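 active = inhibition above 20% together with a positive visual image hit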;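 note: compound added about 3h40 before a 20 min TNFalpha stimulation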;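 for inhibition: signal is the nuclear over cytoplasmic p65 intensity ratio per well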). As to conditions: HUVEC TNFa-induced p65 nuclear translocation; cell count: measured here: nuclei count (cytotoxicity indicator), at 2.08 µM; inhibition: at 2 µM, stronger effect = higher value, 0% TNFa-plus-vehicle, 100% no-TNFa wells.
Test [2] in a line: inhibitors of mutant huntingtin aggregation, primary screen, imaging, exon1htt(103Q)mCFP cells, high-content imaging (AID 483).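 For nuclei count: percent of the per-plate median nuclei count of sample wells.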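 Note: compound exposure lasted 3 days before fixation.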 As to conditions: exon1htt(103Q)mCFP cell line, aggregate imaging, at 2 µM; inhibition of aggregation: stronger effect = higher value; nuclei count: measured here: cell count, toxicity.
The nature of test [3]: inhibitors of E-selectin induction by TNFa, primary screen, imaging, HUVEC, immunofluorescence, MLSMR starter and 10KST1 sets (AID 487;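 active = visually confirmed hit in the image check and inhibition above 20%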;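 for inhibition: signal is fraction of cell area covered by stained E-selectin grains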;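 for nuclei count: 100% = median nuclei count of all wells on the same plate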). As to conditions: HUVEC TNFalpha-induced E-selectin immunofluorescence imaging, at 2 µM; inhibition: stronger effect = higher value; nuclei count: measured here: cell number, toxicity.
Test [4] addresses Voltage-gated potassium channel subunit beta-2 (Rattus norvegicus) (UniProt P62483). In words: KvBeta enzyme negative modulators, primary screen, biochemical, NADPH fluorescence (AID 622;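 active = fluorescence slope higher than the sample average by over 3 SD, cut at about -0.22 in these data, passing the limit was not always enough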;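 note: slope of raw intensity against log time taken from 70 to 1610 s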). Particulars: recombinant KvBeta, 4-cyanobenzaldehyde reduction, at 10 µM, stronger effect = higher value.
Test [5] has the same target. Description: KvBeta positive modulators, primary screen, biochemical, NADPH fluorescence (AID 623;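 active = NADPH fluorescence slope more negative than the mean of all samples by about 3 SD, 99.7% confidence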;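 note: fluorescence intensity change per second fitted from 20 to 320 s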). Particulars: Recombinant KvBeta, NADPH fluorescence decrease slope, 10 min; at 10 µM; stronger effect = lower value.
Test [6] concerns the target Muscarinic acetylcholine receptor M4 (Homo sapiens) (UniProt P08173). Description: compounds altering M4/GIRK thallium flux, either direction, primary screen, M4 allosteric agonist project, cell-based, HEK293 M4/GIRK, BTC-AM (AID 625;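 active = fluorescence slope after compound addition differing from the mean of all tested samples at 99.7% confidence, mostly higher but some lower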;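 note: thallium influx through GIRK channels coupled to M4 in HEK293 cells with BTC-AM dye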). Particulars: at 10 µM, actives lie on both sides. Summed up: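 Assay system: HEK293 cells with M4 receptor and GIRK channels / Controls: carbachol and DMSO controls / Schedule: 1 h dye loading, 2 min kinetic read / Technique: kinetic fluorescence with BTC-AM dye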

A short description of test [7]: inhibitors of Sendai virus-induced IRF3 signaling, primary screen, TLR/RLR signaling modifier project, cell-based, Sendai virus stimulus, luciferase, 10K MLSCN set (AID 602276;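 active = inhibition at or above 50% at 10 µM; inactive = inhibition below 50%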;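 note: firefly luciferase from ISG56 promoter only with Renilla not read in this screen; 0% = Sendai virus plus DMSO and 100% = medium plus DMSO without virus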). Particulars: HEK293 RL24 IRF3 luciferase reporter, at 10 µM, stronger effect = higher value.
Test [8] in a line: inhibitors of poly I:C-induced TLR3 signaling, primary screen, cell-based, poly I:C stimulus, luciferase, 10K MLSCN set (AID 602277;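 active = inhibition of the reporter signal at or above 50%; inactive = inhibition below 50%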). As to conditions: HEK293-TLR3 RL24 IRF3 luciferase reporter, at 10 µM, stronger effect = higher value. In general terms: A reporter such as luciferase makes a cellular process visible.

The source made the active and inactive calls.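 Rule for the calls, unless noted: active = visual image review flags a hit and inhibition of aggregation exceeds 20%; inconclusive = visual hit but inhibition at or below 20%; inactive = no hit on visual image review.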

Sequence of Muscarinic acetylcholine receptor M4 (Homo sapiens) (P08173 whole entry, looked up): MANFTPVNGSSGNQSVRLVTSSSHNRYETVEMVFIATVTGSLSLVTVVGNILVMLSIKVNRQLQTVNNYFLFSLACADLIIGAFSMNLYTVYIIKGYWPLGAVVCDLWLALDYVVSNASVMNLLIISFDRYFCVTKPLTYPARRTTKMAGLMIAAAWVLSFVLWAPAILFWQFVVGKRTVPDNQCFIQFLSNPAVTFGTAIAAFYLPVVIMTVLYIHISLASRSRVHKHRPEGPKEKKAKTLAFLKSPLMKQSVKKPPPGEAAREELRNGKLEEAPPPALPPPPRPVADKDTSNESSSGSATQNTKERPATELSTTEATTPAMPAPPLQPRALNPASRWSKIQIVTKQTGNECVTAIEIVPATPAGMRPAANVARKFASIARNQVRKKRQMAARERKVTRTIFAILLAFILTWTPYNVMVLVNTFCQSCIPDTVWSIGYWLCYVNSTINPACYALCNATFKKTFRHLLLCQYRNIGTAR
Sequence of Voltage-gated potassium channel subunit beta-2 (Rattus norvegicus) (P62483 whole entry, looked up): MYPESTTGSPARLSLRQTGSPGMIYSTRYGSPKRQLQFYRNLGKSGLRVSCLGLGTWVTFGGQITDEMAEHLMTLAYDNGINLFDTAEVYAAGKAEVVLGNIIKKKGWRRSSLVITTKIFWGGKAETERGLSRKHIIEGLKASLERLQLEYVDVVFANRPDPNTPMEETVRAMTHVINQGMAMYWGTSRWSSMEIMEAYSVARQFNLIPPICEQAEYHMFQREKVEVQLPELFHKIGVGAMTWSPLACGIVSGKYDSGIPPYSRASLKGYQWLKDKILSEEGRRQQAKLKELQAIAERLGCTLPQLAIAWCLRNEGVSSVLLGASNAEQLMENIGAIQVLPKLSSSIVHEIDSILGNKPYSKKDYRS

In the case of `CCC(=O)N1CCc2cc(S(=O)(=O)CCC(=O)Nc3ccc(C)c(F)c3)ccc21`, in test [1], the cell count turned out to be 565. Besides, the inhibition in test [1] is 2.7% (inactive); in test [3] it was -119% (inactive); in test [7], 8.99% (inactive); in test [8] it was 14.5% (inactive). Further, in test [2], the inhibition of aggregation is -3% (inactive). Besides, the nuclei count turned out to be 111% in test [2] and 136% in test [3]. Further, the values for the fluorescence slope in test [4] and in test [6] were -0.504 (inactive) and 0.00659 (inactive), respectively. Further, the NADPH fluorescence slope in test [5] is 0.000146 (inactive).
Take `CCN(c1ccc(OC)cc1)S(=O)(=O)c1ccc2c(c1)CCN2C(=O)CCC(=O)O`: in test [1], the cell count turned out to be 625. For the same compound, the inhibition in test [1] was 8.3% (inactive); in test [3], -35.6% (inactive); in test [7] it was 14.1% (inactive); in test [8], 20.9% (inactive). The inhibition of aggregation in test [2] was -38.2% (inactive). Also, the nuclei count in test [2] worked out at 92.1%; in test [3] it was 115%. Further, the fluorescence slope in test [4] was -0.454 (inactive); in test [6] it was 0.00631 (inactive). Moreover, the NADPH fluorescence slope in test [5] was 2.3e-05 (inactive).
With `Cc1cc(C)n2nc(C(=O)NCc3ccco3)nc2n1`, the cell count in test [1] amounted to 389. The inhibition in test [1] was 1.4% (inactive); in test [3], -3.3% (inactive); in test [7], 10.5% (inactive); in test [8], 10.8% (inactive). In addition, the inhibition of aggregation in test [2] was 6.6% (inactive). Further, the nuclei count came to 103% in test [2] and 109% in test [3]. Also, the fluorescence slope in test [4] is -0.582 (inactive); in test [6], 0.00618 (inactive). In test [5], the NADPH fluorescence slope was -4.1e-05 (inactive).
`CN(CC(=O)N1CCN(c2ccccn2)CC1)S(=O)(=O)c1ccc2ccccc2c1`: in test [1], the cell count came out at 395. Besides, the inhibition in test [1] was 0.9% (inactive); in test [3], -109% (inactive); in test [7], 4.05% (inactive); in test [8] it was 4.08% (inactive). Moreover, the inhibition of aggregation in test [2] was 1.9% (inactive). Also, the nuclei count in test [2] was determined as 115%; in test [3], 119%. The figures for the fluorescence slope in test [4] and in test [6] were -0.478 (inactive) and 0.00469 (inactive), respectively. The NADPH fluorescence slope in test [5] is -7e-05 (inactive).
For the compound `Cc1c(NC(=O)C(C)OC(=O)COc2cccc3c2OC(C)(C)C3)c(=O)n(-c2ccccc2)n1C` (centres undefined), the cell count in test [1] came out at 652. Further, the inhibition is -11.6% (inactive) in test [1], -45.4% (inactive) in test [3], 4.56% (inactive) in test [7] and 14.8% (inactive) in test [8]. Further, the inhibition of aggregation in test [2] is -3.5% (inactive). In addition, the nuclei count in test [2] is 129%; in test [3], 122%. The values for the fluorescence slope in test [4] and in test [6] were -0.59 (inactive) and 0.00305 (inactive), respectively. For the same compound, the NADPH fluorescence slope in test [5] was -7.7e-05 (inactive).
Regarding `COc1ccc(Cc2nn3c(-c4cc(OC)c(OC)c(OC)c4)nnc3s2)cc1`, the cell count in test [1] was 552. The inhibition in test [1] was 7.6% (inactive); in test [3], 20.8% (inactive); in test [7] it was 14.7% (inactive); in test [8], -1.58% (inactive). Also, the inhibition of aggregation in test [2] was 17.4% (inactive). In addition, the nuclei count in test [2] was determined as 95.1%; in test [3] it was 103%. In addition, the fluorescence slope in test [4] is -0.254 (inactive); in test [6], 0.00585 (inactive). The NADPH fluorescence slope in test [5] was -2.7e-05 (inactive).
For `N#CC1=C(SCc2ccccc2)NC(=O)C(C#N)C12CCCC2` (centres undefined), in test [1], the cell count came out at 413. The inhibition in test [1] was 4% (inactive); in test [3], -9.1% (inactive); in test [7], 2.21% (inactive); in test [8], -12.9% (inactive). Also, the inhibition of aggregation in test [2] is -2.9% (inactive). For the same compound, the nuclei count was 116% in test [2] and 86.6% in test [3]. In addition, the fluorescence slope in test [4] was -0.426 (inactive); in test [6], 0.00517 (inactive). The NADPH fluorescence slope in test [5] is 2e-05 (inactive).
As for `COc1cc2c(cc1OC)CN(Cc1nc3ccsc3c(=O)[nH]1)CC2`, the cell count in test [1] was 335. For the same compound, the inhibition in test [1] was -6.2% (inactive); in test [3], -5.2% (inactive); in test [7], 24.1% (inactive); in test [8], 41.1% (inactive). Further, in test [2], the inhibition of aggregation was 26.3% (inactive). Moreover, the results for the nuclei count in test [2] and in test [3] were 93% and 110%, respectively. The fluorescence slope in test [4] is -0.579 (inactive); in test [6] it was 0.0061 (inactive). Further, the NADPH fluorescence slope in test [5] was -3.9e-05 (inactive).
Regarding `Cc1ccc2ncnc(NCCCN3CCOCC3)c2c1`, the cell count in test [1] is 339. Besides, the inhibition was -0.6% (inactive) in test [1], -25.5% (inactive) in test [3], -18.7% (inactive) in test [7] and -21.1% (inactive) in test [8]. The inhibition of aggregation in test [2] is 4.8% (inactive). Besides, the values for the nuclei count in test [2] and in test [3] were 101% and 115%, respectively. In addition, the figures for the fluorescence slope in test [4] and in test [6] were -0.484 (inactive) and 0.00376 (inactive), respectively. For the same compound, the NADPH fluorescence slope in test [5] is -0.000336 (inactive).
As to `Cc1nc2ccc(NC(=O)N3CCSCC3)cc2s1`, the cell count in test [1] is 710. For the same compound, the inhibition in test [1] is -0.4% (inactive); in test [3] it was -93.4% (inactive); in test [7], -33.4% (inactive); in test [8], -42.8% (inactive). Also, in test [2], the inhibition of aggregation is -7.6% (inactive). Also, the nuclei count came to 111% in test [2] and 96.5% in test [3]. For the same compound, the fluorescence slope in test [4] was -0.535 (inactive); in test [6] it was 0.00638 (inactive). Besides, in test [5], the NADPH fluorescence slope is 5e-05 (inactive).
On to `CCCn1c(SCC(=O)NCCc2ccccc2)nnc1-c1ccccn1`, for which the cell count in test [1] turned out to be 501. Also, the inhibition in test [1] was -7.9% (inactive); in test [3], -28.9% (inactive); in test [7] it was 3.67% (inactive); in test [8] it was 12.4% (inactive). The inhibition of aggregation in test [2] is 12.6% (inactive). Further, the nuclei count was found to be 103% in test [2] and 104% in test [3]. Also, the fluorescence slope is -0.543 (inactive) in test [4] and 0.00518 (inactive) in test [6]. Further, the NADPH fluorescence slope in test [5] was -4.4e-05 (inactive).
On to `O=C(CS(=O)(=O)c1cn(Cc2ccc(F)cc2)c2ccccc12)N1CCCCC1`, for which the cell count in test [1] was determined as 474. Further, the inhibition in test [1] is -0.2% (inactive); in test [3], 16.9% (inactive); in test [7], 3.28% (inactive); in test [8], 11.2% (inactive). Besides, in test [2], the inhibition of aggregation was -5% (inactive). Besides, the nuclei count amounted to 116% in test [2] and 110% in test [3]. The fluorescence slope in test [4] is -0.303 (inactive); in test [6] it was 0.00645 (inactive). The NADPH fluorescence slope in test [5] is -6.4e-05 (inactive).
Turning to `COc1ccc2c(C(F)(F)F)cc(=O)oc2c1C`, the cell count in test [1] was 701. Besides, the inhibition was -1.8% (inactive) in test [1], -97% (inactive) in test [3], 17% (inactive) in test [7] and 11.3% (inactive) in test [8]. Also, the inhibition of aggregation in test [2] was 0.8% (inactive). Besides, the nuclei count in test [2] was 99.9%; in test [3], 111%. Moreover, the fluorescence slope in test [4] was -0.428 (inactive); in test [6], 0.00456 (inactive). Further, in test [5], the NADPH fluorescence slope is 1.9e-05 (inactive).
As to `Cc1c(=O)n(OCc2ccccn2)c2ccccc2[n+]1[O-]`, the cell count in test [1] turned out to be 208. For the same compound, the inhibition in test [1] was -18.3% (inactive); in test [3], 14.4% (inactive); in test [7], 11.7% (inactive); in test [8], 16.8% (inactive). The inhibition of aggregation in test [2] is 27.8% (inactive). For the same compound, the nuclei count was found to be 112% in test [2] and 89.2% in test [3]. The fluorescence slope in test [4] is -0.412 (inactive); in test [6], 0.00625 (inactive). In addition, the NADPH fluorescence slope in test [5] is -1.8e-05 (inactive).

In general, inhibition refers to the change of the read-out against control, counted positive when it falls.
